# The full list was thinned out, with hits kept by preference.
# S100A4 inh HTS: inhibitors of S100A4-myosin IIA peptide binding, primary screen, biochemical, fluorescence polarization, TAMRA-MyoIIA peptide | inhibition, % at 10.7 µM | hit rate 0.14% among 360,000;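 active = mean inhibition of at least 70% across replicates, with every replicate also reaching that level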
# Target sequence (P26447 whole entry, looked up): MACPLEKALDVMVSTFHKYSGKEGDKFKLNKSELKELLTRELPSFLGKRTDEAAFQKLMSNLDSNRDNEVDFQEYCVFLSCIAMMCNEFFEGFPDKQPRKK
#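 Material: S100A4 monomer protein / Buffer or medium: 50 mM HEPES pH 7.2, 10 mM CaCl2, 100 mM KCl / Times: 5 min incubation before reading / Benchmarks: neutral control DMSO, positive control TFP / Reagent: labelled myosin peptide probe, 5 nM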
# PDI turbidity: inhibitors of human PDI, primary screen, biochemical, turbidity, single point, plate reader; AID 588391, 2011; PDI insulin aggregation turbidity, A650, 90 min; inhibition, % at 10 µM; hit rate 0.052% among 350,000; Protein disulfide-isomerase (Homo sapiens), P07237;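 active = mean inhibition across replicates of 30% or more, whatever share of single replicates reach that level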
# Target sequence (P07237 whole entry, looked up): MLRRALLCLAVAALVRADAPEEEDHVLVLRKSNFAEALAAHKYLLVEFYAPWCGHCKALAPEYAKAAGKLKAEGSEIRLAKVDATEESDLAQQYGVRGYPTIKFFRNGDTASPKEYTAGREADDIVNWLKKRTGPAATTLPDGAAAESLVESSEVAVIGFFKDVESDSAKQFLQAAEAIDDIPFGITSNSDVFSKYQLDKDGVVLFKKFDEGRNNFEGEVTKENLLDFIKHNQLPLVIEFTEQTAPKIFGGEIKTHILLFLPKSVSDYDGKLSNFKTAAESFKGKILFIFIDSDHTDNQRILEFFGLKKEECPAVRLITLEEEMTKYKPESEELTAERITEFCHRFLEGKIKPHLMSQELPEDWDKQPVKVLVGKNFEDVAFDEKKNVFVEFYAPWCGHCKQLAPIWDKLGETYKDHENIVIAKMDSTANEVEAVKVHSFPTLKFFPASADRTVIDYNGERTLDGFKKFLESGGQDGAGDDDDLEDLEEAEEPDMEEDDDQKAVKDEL
# ERAP1 inh: human ERAP1 aminopeptidase inhibitors, primary screen, biochemical, single point, plate reader | Endoplasmic reticulum aminopeptidase 1 (Homo sapiens), Q9NZ08 | hit rate 0.15% among 340,000 | recombinant ERAP1, Leu-AMC fluorescence, 60 min | AID 652197, 2013 | inhibition, % at 10.7 µM;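 active = mean replicate inhibition of at least 30%, or all replicates individually reaching that 30% level; inactive = mean below 30% and not every replicate reaching it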;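 note: 0% = neutral control wells and 100% = L-leucinethiol positive control wells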
# FGF22 binding: binders of human FGF22 protein, primary screen, FGF22 synaptogenesis inhibitor project, biophysical, thermal shift, single point. hit rate 1.5% among 340,000. activity (Tm shift, normalised), % at 9.99 µM. recombinant FGF22 thermal shift, SYPRO orange fluorescence; percent of sucrose octasulfate shift, DMSO zero. AID 651658, 2012;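 active = mean Tm shift, scaled 0 neutral to 100 positive control, at about 1.3% or above, every replicate too, limit read from the data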
# ERp5 inh: inhibitors of ERp5-driven insulin aggregation, primary screen, biochemical, turbidity, absorbance 650 nm, single point; Protein disulfide-isomerase A6 (Homo sapiens), Q15084; 90 min; inhibition, % at 9.99 µM; hit rate 0.05% among 350,000; AID 651711, 2012;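 active = mean replicate inhibition above about 25%, with every replicate also reaching it, limit read from the data, passing the limit was not always enough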
# Starred values were filed as active, the others as inactive; x = not tested or not shown.
SMILES,S100A4 inh HTS,PDI turbidity,ERAP1 inh,FGF22 binding,ERp5 inh
Cc1cc(C)n2nc(C(=O)Nc3ccc(N4CCOCC4)cc3)nc2n1,-3.6,7.7,59.4*,x,-8.9
COc1ccc(-c2cc(C)no2)cc1S(=O)(=O)N(C)c1ccc(C)cc1,-6.0,3.6,-0.3,-0.2,0.9
O=C(NCc1ccccc1)C1C(c2ccc3c(c2)OCO3)=Nc2ccccc2N1C(=O)c1ccco1 (configuration not stated),-4.6,x,6.7,0.1,0.7
CCOc1ccc(CC(=O)Nc2ccc(NC(=O)c3ccco3)cc2)cc1OCC,1.0,14.2,4.6,43.9*,-3.7
O=C(CCOc1ccccc1)Nc1ccnn1C1CCN(Cc2ccc(CO)o2)CC1,-0.6,2.0,-0.1,2.5*,-2.5
C[C@@H]1CN([C@H](C)CO)C(=O)c2cc(NS(=O)(=O)c3ccc(Cl)cc3)ccc2O[C@@H](C)CCCCO[C@H]1CN(C)Cc1ccc(Cl)c(Cl)c1,101.6*,x,-3.5,-0.7,-6.4
CN(C)C(=O)[C@@H]1[C@@H](CO)[C@@H]2Cn3c(ccc(-c4ccccc4)c3=O)[C@H]1N2CCc1ccccc1,-6.9,x,1.5,0.2,3.4
CC(C)NC(=O)COC(=O)c1ccc(Oc2ccccc2)cc1,x,0.1,x,x,x
O=C1CC(c2ccccc2)CC(O)=C1C=Nc1ccccc1 (configuration not stated),-7.1,12.5,6.6,43.8*,-0.2
C[C@H]1CCCCO[C@H](CN(C)C(=O)C2CCCCC2)[C@@H](C)CN([C@@H](C)CO)C(=O)c2cc(NC(=O)c3ccncc3)ccc2O1,3.0,x,-3.0,-0.2,5.0
Oc1ccccc1/C=N/[n+]1ccccc1,-4.2,-0.3,97.2*,0.1,2.8
O=C(Nc1ccc(S(=O)(=O)N2CCCCC2c2cccnc2)cc1)c1c(F)cccc1F (configuration not stated),-4.3,-4.2,-2.2,43.7*,3.3
O=C(O)c1ccc(-n2nc(C(F)(F)F)c3c2CCCC3)cc1,-2.0,-27.2,-2.2,x,0.8
CCN1CCN(C(=O)NC(c2ccc(C)c(F)c2)C(Cl)Cl)CC1 (configuration not stated),-14.1,-7.6,4.4,44.4*,3.2
Cc1cccc(C(C)C)c1NC(=O)COC(=O)Cc1ccsc1,0.8,18.2,2.8,0.2,0.6
Cc1ccc(NC(=O)CSc2n[nH]c(N)n2)cc1S(=O)(=O)N1CCOCC1,-3.0,-1.3,2.0,43.9*,-4.3
CCOc1ccccc1C(=O)Nc1cc(C)ccc1NC(=O)c1ccco1,2.8,1.3,-1.2,1.7*,3.7
CN(C)C1=NC[C@H](Cc2ccccc2)N1CC1CCCCCC1,-1.7,1.6,1.7,0.3,3.3
Cc1ccc(S(=O)(=O)N2C[C@H]3[C@H]4C(=O)N(c5ccccc5)C(=O)[C@H]4C[C@H](OC(=O)NCc4ccccc4)[C@@]3(O)C2)cc1,-1.9,1.2,-2.8,42.9*,-7.4
Cc1cc(NC(=S)NC(=O)c2ccco2)c2ccccc2n1,-2.5,5.9,-2.0,43.0*,-6.5
Cc1ccc(-n2c3c(cc(C(=O)NCC(=O)c4ccccc4)c2=O)C(=O)CCC3)cc1,-3.6,-7.6,-2.1,-0.1,-2.1
OC(COc1ccc2c(c1)OCO2)CN1CCCCC1 (configuration not stated),-1.8,2.8,-3.6,43.7*,1.0
CC1CN(CCOCCSc2ccccc2)CC(C)O1 (configuration not stated),-2.1,4.4,-2.3,43.4*,-0.5
CCN(CC)S(=O)(=O)c1ccc2c(c1)N(CC(=O)NCCN1CCOCC1)C(=O)CO2,-9.5,-2.9,4.0,0.0,27.9*
O=C(CCCN1C(=O)/C(=C\c2ccccc2)SC1=S)Nc1ccc(O)cc1C(=O)O,-0.4,-1.0,36.0*,x,8.4
SMILES,S100A4 inh HTS,PDI turbidity,ERAP1 inh,FGF22 binding,ERp5 inh
O=C(C[C@H]1C[C@@H]2c3cc(NC(=O)C4CCOCC4)ccc3O[C@@H]2[C@@H](CO)O1)NCC(F)(F)F,5.4,x,-0.6,0.1,1.6
COc1ccccc1N1CCN(C(=O)CN2C(=O)c3ccccc3C2=O)CC1,5.8,5.6,-1.6,0.3,-2.6
O=C(C[C@H]1CC[C@H]2[C@@H](COC[C@H](O)CN2Cc2ccc(F)cc2)O1)NCCc1ccccc1,-17.5,x,-0.6,-0.1,0.2
CCOC(=O)C1=C(C)N(C[C@@H]2CC[C@@H](Cc3ccc(-c4ccccc4)cc3)O2)C(=O)NC1c1cccc2ccccc12 (some centres not stated),-2.5,-5.9,-6.9,0.0,-1.9
CCC(CC)c1nnc(NC(=O)C2CCCO2)s1 (configuration not stated),-5.6,3.2,1.9,43.4*,3.9
CC(C)C#Cc1ccc([C@H]2[C@@H](CO)N(C(=O)c3cccc(F)c3)[C@H]2C#N)cc1,108.6*,x,0.8,-0.6,1.3
Cc1c(C(N)=O)sc2ncn(CC(=O)N3CCC(C)CC3)c(=O)c12,x,-4.7,x,x,x
COC(=O)CN1C(=O)N/C(=C/c2cc(Cl)c(OC)c(OC)c2)C1=O,-2.8,-2.1,-0.9,-0.3,4.2
CC(=O)NC1=NC(=O)/C(=C/c2cn(C(C)=O)nc2-c2ccccc2)S1,-3.4,7.2,7.5,43.7*,0.5
Cc1ccc(Cl)cc1NC(=O)CCC(=O)O,-5.0,-0.9,45.2*,-0.1,1.9
Cc1cc(C)n2nc(SCc3nnc(-c4cccs4)o3)nc2n1,-4.2,1.9,2.9,43.2*,0.2
Cc1noc(C)c1NC(=O)N(C)C[C@@H]1OCCCC[C@H](C)Oc2ccc(NC(=O)NC3CCCCC3)cc2C(=O)N([C@@H](C)CO)C[C@H]1C,-71.1,x,-5.1,1.5*,-0.6
CC1CCCC(C)N1c1nnc(NC(=O)Cn2c(=O)oc3ccccc32)s1 (configuration not stated),29.9,15.9,0.7,-0.2,6.6
CCn1c(C)c2c([n+]1CC)CC(C)(C)CC2=O,-2.1,-2.7,109.4*,0.1,-2.5
Cc1cccc(NS(=O)(=O)c2ccc3c(c2)NC(=O)CC(=O)N3)c1,-3.6,-5.2,1.9,0.3,-0.4
O=C(C[C@H]1C[C@@H]2c3cc(NC(=O)C4CCC4)ccc3O[C@@H]2[C@H](CO)O1)NCC(F)(F)F,-5.1,x,0.0,0.8,43.0*
Cc1ccc(CN2CCC(n3nccc3NC(=O)CCOc3ccccc3)CC2)o1,0.6,-1.1,-4.4,0.5,-1.0
COc1cc(CC(=O)OCn2nnc3ccccc3c2=O)cc(OC)c1OC,-2.8,23.4,2.9,43.9*,-4.1
Cc1cc2nc(CN(C)Cc3c(C(=O)N(C)C)nc4ccc(Cl)cn34)[nH]c2cc1C,1.7,1.4,-10.0,43.2*,-2.6
NC(=S)Nc1ncc(C(F)(F)F)cc1Cl,-4.2,1.3,3.9,43.4*,6.2
C[C@H](CO)N1C[C@H](C)[C@@H](CN(C)Cc2ccc(Cl)c(Cl)c2)OCCCC[C@H](C)Oc2ccc(NS(=O)(=O)c3cccs3)cc2C1=O,8.4,x,-3.9,-0.4,-4.5
COc1ccc2c3c(n(C)c2c1)[C@@H](CO)N(C(=O)Nc1ccc(F)cc1)CC31CCN(C)CC1,82.2*,x,-4.1,-0.3,4.1

# From PubChem BioAssay
